The values that follow come from ChEMBL document CHEMBL4311989, “Anti-hepatitis-C virus activity and QSAR study of certain thiazolidinone and thiazolotriazine derivatives as potential NS5B polymerase inhibitors” (Eur J Med Chem, 2019).

SMILES strings stand for the structures.

The target in series [1] is RNA-directed RNA polymerase (Hepacivirus hominis, UniProt O39930). Put plainly: Inhibition of recombinant HCV genotype 1a NS5B polymerase coincubated with HCV international ribosome entry site template sequence containing nucleotide residues 21-371 of HCV 5'-untranslated Escherichia coli DNA polymerase I region incubated for 3 hrs by scintillation/luminescence counter method. On the set-up: species or system Hepatitis C virus subtype 1a. A digest of the protocol:
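Recombinant GT1a NS5B RdRp, […] (GenBank AF356827), used at 0.26 ug/well; VCH-759 as non-nucleoside positive control; IC50 determined.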

The test system of series [2] is Hepatitis C virus. The experiment in a line: Antiviral activity against HCV genotype 1a infected in human Huh7.5 cells assessed as reduction in viral replication by measuring HCV core antigen level by ELISA. Format: functional, organism-based, Hepacivirus hominis. Conditions: subtype 1a. A digest of the protocol: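 HCV GT1a replication in Huh-7.5 human hepatoma cells; HCV core protein quantified by core antigen ELISA per kit instructions. EC50 taken as concentration reducing HCV replication by 50%, with VCH-759 as reference.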

Series [3] addresses RNA-directed RNA polymerase (Hepacivirus hominis) (UniProt O39930). The experiment in a line: Potency index, ratio of VCH-759 IC50 to compound IC50 for HCV genotype 1a recombinant NS5B polymerase coincubated with HCV international ribosome entry site template sequence containing nucleotide residues 21-371 of HCV 5'-untranslated Escherichia coli DNA polymerase I region. Conditions: Hepatitis C virus subtype 1a.

A short description of series [4]: Selectivity index, ratio of CC50 for human RPTEC/TERT1 cells to EC50 for HCV infected in human Huh7.5 cells. To be noted: read-out: Ratio CC50/EC50. Format: toxicity, cell-based. In short, it runs like this: (§1)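 SI computed as CC50 on THLE-2 or RPTEC/TERT1 (MTT viability) divided by EC50 from HCV-infected Huh7.5 cells (core antigen ELISA).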
The nature of series [5]: Cytotoxicity against human RPTEC/TERT1 cells assessed as reduction in cell viability incubated for 24 hrs by MTT assay. Format: cell-based. In short, it runs like this:
(§2)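 Transformed normal human cells (THLE-2 liver epithelial; RPTEC/TERT1 proximal tubular epithelial) exposed to compound; viability read by MTT reduction to formazan. CC50 defined as concentration reducing cell viability by 50%; VCH-759 run as reference.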

The nature of series [6]: Selectivity index, ratio of CC50 for human THLE2 cells to EC50 for HCV infected in human Huh7.5 cells. Conditions: THLE2 cells (CC50) and HCV-infected Huh7.5 cells (EC50). Format: toxicity, cell-based. In short, it runs like this:
as §1

Series [7] can be described thus: Cytotoxicity against human THLE2 cells assessed as reduction in cell viability incubated for 24 hrs by MTT assay. Format: cell-based, THLE-2. In short, it runs like this:
as §2

On to `COc1ccc(/C=C2\SC(=O)N(CC(=O)Nc3ccccc3)C2=O)cc1`, for which the half-inhibitory concentration (IC50) in series [1] came to 0.25 µM. Further, the 50% effective concentration (EC50) in series [2] was 11.6 µM.
On the same counts, the results for `O=c1/c(=C\c2ccccc2)sc2n1CN(c1ccccc1)CN=2` are 0.62 µM and 13.3 µM.
Consider `O=C(CN1C(=O)S/C(=C\c2ccc(Cl)cc2)C1=O)Nc1ccccc1`, for which the Ratio IC50 in series [3] was in the range of 1 to 2. The half-maximal inhibitory concentration (IC50) in series [1] is 0.085 µM. Further, in series [2], the concentration giving a half-maximal response (EC50) came to 11.1 µM.
Take `COc1ccc(/C=C2\SC(=O)N(CC(=O)Nc3ccc(Cl)cc3)C2=O)cc1`: the IC50 in series [1] is 0.28 µM. For the same molecule, in series [2], the EC50 was 7.93 µM.
For the molecule `O=C(CN1C(=O)S/C(=C\c2ccccc2Cl)C1=O)Nc1ccccc1`, the figures for the selectivity ratio in series [4] and in series [6] were 42.5 and 27, respectively. The CC50 at 24 h in series [5] amounted to 161 µM; in series [7], 103 µM. The Ratio IC50 in series [3] is 4. The IC50 in series [1] was 0.035 µM. For the same molecule, the EC50 in series [2] worked out at 3.8 µM.
In the case of `COc1ccc(N2CN=c3s/c(=C/c4ccc(F)cc4)c(=O)n3C2)cc1`, the Ratio IC50 in series [3] was 1 to 2. Further, in series [1], the half-maximal inhibitory concentration (IC50) came out at 0.07 µM. Moreover, the EC50 in series [2] worked out at 40.1 µM.
Take `COc1ccc(NC(=O)CN2C(=O)S/C(=C\c3ccc(Cl)cc3)C2=O)cc1`: in series [1], the IC50 stood at 0.37 µM. In series [2], the concentration giving a half-maximal response (EC50) stood at 43.9 µM.
On the same counts, the results for `O=C(CN1C(=O)S/C(=C\c2ccc(F)cc2)C1=O)Nc1ccccc1` are 0.14 µM and 8.4 µM.
For the molecule `O=c1/c(=C\c2ccc(F)cc2)sc2n1CN(c1ccc(Cl)cc1)CN=2`, in series [1], the half-inhibitory concentration (IC50) stood at 0.2 µM. Also, in series [2], the concentration giving a half-maximal response (EC50) is 6.58 µM.
On the same counts, the results for `O=c1/c(=C\c2ccc(F)cc2)sc2n1CN(c1ccccc1)CN=2` are 2.2 µM and 18.7 µM.
As for `CC1CCC(C(=O)N(c2cc(-c3ccccc3)sc2C(=O)O)C2CCC(O)CC2)CC1` (configuration not stated) [VCH-759], the selectivity ratio in series [4] was found to be 15.4; in series [6], 11.7. In addition, the CC50 at 24 h was found to be 81.3 µM in series [5] and 61.8 µM in series [7]. The IC50 in series [1] is 0.14 µM. In series [2], the EC50 is 5.29 µM.
For `COc1ccc(N2CN=c3s/c(=C/c4ccc(Cl)cc4Cl)c(=O)n3C2)cc1`, the concentration for half-maximal inhibition (IC50) in series [1] came out at 0.22 µM. Moreover, the 50% effective concentration (EC50) in series [2] stood at 13.2 µM.
For `N=C1S/C(=C\c2ccccc2)C(=O)N1c1ccccc1` the same measures were 0.58 µM and 11.1 µM.
On to `O=C(CN1C(=O)S/C(=C\c2ccc(Cl)cc2)C1=O)Nc1ccc(Cl)cc1`, for which the IC50 in series [1] was found to be 0.21 µM. Further, the EC50 in series [2] was found to be 7.8 µM.
For `O=C(CN1C(=O)S/C(=C\c2ccccc2)C1=O)Nc1ccccc1` the same measures were 4.8 µM and 19.6 µM.
`O=c1/c(=C\c2ccccc2)sc2n1CN(c1ccc(Cl)cc1)CN=2`: in series [1], the half-inhibitory concentration (IC50) was found to be 0.49 µM. In addition, the concentration giving a half-maximal response (EC50) in series [2] was found to be 19.3 µM.
As for `COc1ccc(N2CN=c3s/c(=C/c4ccccc4Cl)c(=O)n3C2)cc1`, in series [1], the IC50 came to 1.26 µM. In addition, the concentration for a half-maximal effect (EC50) in series [2] is 13.5 µM.
For `COc1ccc(NC(=O)CN2C(=O)S/C(=C\c3ccccc3)C2=O)cc1` the same measures were 0.45 µM and 10.6 µM.
On the same counts, the results for `COc1ccc(NC(=O)CN2C(=O)S/C(=C\c3ccccc3Cl)C2=O)cc1` are 1.2 µM and 11 µM.
Consider `O=c1/c(=C\c2ccccc2Cl)sc2n1CN(c1ccccc1)CN=2`, for which the concentration for half-maximal inhibition (IC50) in series [1] turned out to be 0.43 µM. Further, the EC50 in series [2] was 30.7 µM.
With `O=c1/c(=C\c2ccc(Cl)cc2)sc2n1CN(c1ccccc1)CN=2`, the Ratio IC50 in series [3] was 1 to 2. The 50% inhibitory concentration (IC50) in series [1] was found to be 0.12 µM. Besides, the concentration giving a half-maximal response (EC50) in series [2] was found to be 10.9 µM.
In the case of `O=C(CN1C(=O)S/C(=C\c2ccc(Cl)cc2Cl)C1=O)Nc1ccc(Cl)cc1`, in series [1], the concentration for half-maximal inhibition (IC50) was 5.12 µM. In series [2], the concentration for a half-maximal effect (EC50) was determined as 44 µM.
On the same counts, the results for `COc1ccc(/C=c2/sc3n(c2=O)CN(c2ccc(OC)cc2)CN=3)cc1` are 0.54 µM and 9.54 µM.
In the case of `COc1ccc(N2CN=c3s/c(=C/c4ccc(Cl)cc4)c(=O)n3C2)cc1`, the concentration for half-maximal inhibition (IC50) in series [1] amounted to 3.53 µM. For the same molecule, the concentration for a half-maximal effect (EC50) in series [2] stood at 10.3 µM.
As for `COc1ccc(/C=C2\SC(=O)N(CC(=O)Nc3ccc(OC)cc3)C2=O)cc1`, in series [1], the IC50 turned out to be 0.78 µM. For the same molecule, in series [2], the EC50 was found to be 19.6 µM.
Turning to `O=c1/c(=C\c2ccc(Cl)cc2)sc2n1CN(c1ccc(Cl)cc1)CN=2`, in series [1], the 50% inhibitory concentration (IC50) came out at 1.82 µM. Further, the 50% effective concentration (EC50) in series [2] stood at 10.8 µM.
On to `O=C(CN1C(=O)S/C(=C\c2ccc(F)cc2)C1=O)Nc1ccc(Cl)cc1`, for which the Ratio IC50 in series [3] was 1 to 2. Further, the IC50 in series [1] was 0.1 µM. Moreover, the EC50 in series [2] came out at 16.9 µM.
As for `COc1ccc(/C=c2/sc3n(c2=O)CN(c2ccccc2)CN=3)cc1`, the half-inhibitory concentration (IC50) in series [1] stood at 0.2 µM. Also, the EC50 in series [2] was found to be 12.6 µM.
On the same counts, the results for `O=C(C/N=C1/S/C(=C\c2ccccc2)C(=O)N1c1ccccc1)Nc1ccccc1` are 0.76 µM and 8.98 µM.
On the same counts, the results for `O=C(CN1C(=O)S/C(=C\c2ccc(Cl)cc2Cl)C1=O)Nc1ccccc1` are 0.44 µM and 10.8 µM.
On to `O=c1/c(=C\c2ccc(Cl)cc2Cl)sc2n1CN(c1ccccc1)CN=2`, for which the concentration for half-maximal inhibition (IC50) in series [1] was 1.37 µM. The EC50 in series [2] came out at 14.5 µM.
On the same counts, the results for `COc1ccc(/C=c2/sc3n(c2=O)CN(c2ccc(Cl)cc2)CN=3)cc1` are 0.99 µM and 24.3 µM.
On the same counts, the results for `O=c1/c(=C\c2ccc(Cl)cc2Cl)sc2n1CN(c1ccc(Cl)cc1)CN=2` are 0.54 µM and 9.5 µM.
For `COc1ccc(N2CN=c3s/c(=C/c4ccccc4)c(=O)n3C2)cc1` the same measures were 0.75 µM and 10.8 µM.
Turning to `O=C(CN1C(=O)S/C(=C\c2ccccc2)C1=O)Nc1ccc(Cl)cc1`, the concentration for half-maximal inhibition (IC50) in series [1] amounted to 0.14 µM. In series [2], the EC50 came out at 16.7 µM.
For the molecule `COc1ccc(NC(=O)CN2C(=O)S/C(=C\c3ccc(Cl)cc3Cl)C2=O)cc1`, the IC50 in series [1] amounted to 0.32 µM. Besides, the 50% effective concentration (EC50) in series [2] was found to be 43.9 µM.
On the same counts, the results for `O=C(CN1C(=O)S/C(=C\c2ccccc2Cl)C1=O)Nc1ccc(Cl)cc1` are 2.99 µM and 6.47 µM.
For the molecule `COc1ccc(NC(=O)CN2C(=O)S/C(=C\c3ccc(F)cc3)C2=O)cc1`, in series [1], the IC50 stood at 0.39 µM. In addition, the concentration giving a half-maximal response (EC50) in series [2] was 10.8 µM.
As for `O=c1/c(=C\c2ccccc2Cl)sc2n1CN(c1ccc(Cl)cc1)CN=2`, in series [3], the Ratio IC50 lay within 1 to 2. In addition, in series [1], the half-maximal inhibitory concentration (IC50) turned out to be 0.09 µM. In addition, the 50% effective concentration (EC50) in series [2] was determined as 13.8 µM.
